Measurements from ChEMBL document CHEMBL4261537, “Synthesis and pharmacological evaluation of multi-functional homoisoflavonoid derivatives as potent inhibitors of monoamine oxidase B and cholinesterase for the treatment of Alzheimer's disease” (Medchemcomm, 2017).

Key:
[1] = Selectivity index, ratio of IC50 for equine serum BuChE to IC50 for electric eel AChE
[2] = molecular target: Acetylcholinesterase (Homo sapiens, UniProt P22303); assay: Inhibition of human erythrocytes AChE using acetylthiocholine iodide as substrate preincubated for 5 mins followed by substrate addition measured at 1 to 3 mins time interval by Ellman's method
[3] = molecular target: T1, Acetylcholinesterase (Electrophorus electricus, UniProt O42275); assay: Inhibition of electric eel AChE using acetylthiocholine iodide as substrate preincubated for 5 mins followed by substrate addition measured at 1 to 3 mins time interval by Ellman's method
[4] = species on record: Homo sapiens; assay: Selectivity index, ratio of IC50 for human serum BuChE to IC50 for human erythrocytes AChE
[5] = molecular target: T2, Cholinesterase (Homo sapiens, UniProt P06276); assay: Inhibition of human serum BuChE using S-butyrylthiocholine iodide as substrate preincubated for 5 mins followed by substrate addition measured at 1 to 3 mins time interval by Ellman's method; type: ADME
[6] = molecular target: T3, Amine oxidase [flavin-containing] A (Homo sapiens, UniProt P21397); assay: Inhibition of recombinant human MAO-A assessed as reduction in H2O2 production at 100 uM using p-tyramine as substrate preincubated for 15 mins followed by substrate addition by Amplex red reagent based fluorescence assay
T3 sequence (P21397 whole entry): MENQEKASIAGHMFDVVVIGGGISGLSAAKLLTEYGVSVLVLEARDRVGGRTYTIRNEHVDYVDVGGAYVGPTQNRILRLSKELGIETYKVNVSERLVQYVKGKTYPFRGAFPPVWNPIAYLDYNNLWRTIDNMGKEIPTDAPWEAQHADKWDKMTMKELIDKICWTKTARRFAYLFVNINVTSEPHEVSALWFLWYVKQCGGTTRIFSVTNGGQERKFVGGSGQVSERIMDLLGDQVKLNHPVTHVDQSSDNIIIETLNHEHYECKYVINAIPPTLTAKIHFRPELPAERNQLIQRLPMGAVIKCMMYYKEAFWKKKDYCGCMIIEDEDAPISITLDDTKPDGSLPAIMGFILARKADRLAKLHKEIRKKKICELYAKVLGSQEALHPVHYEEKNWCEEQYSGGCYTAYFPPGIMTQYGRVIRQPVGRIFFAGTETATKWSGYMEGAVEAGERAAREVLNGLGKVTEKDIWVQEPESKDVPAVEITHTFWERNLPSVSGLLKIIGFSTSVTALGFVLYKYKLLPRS
Method in brief: (§1)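 Human MAO-A or MAO-B, each set to the same control reaction velocity. Preincubated with compound 15 min at 37°C in the dark, in sodium phosphate buffer with DMSO. Then 200 μM Amplex Red (final) added with 1 U/mL HRP and 1 mM p-tyramine. Resorufin fluorescence read at 37°C (ex 545/em 590 nm), background from enzyme-free wells subtracted. Run in triplicate, mean ± SD.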

[7] = molecular target: T4, Cholinesterase (Equus caballus, UniProt P81908); assay: Inhibition of equine serum BuChE using S-butyrylthiocholine iodide as substrate preincubated for 5 mins followed by substrate addition measured at 1 to 3 mins time interval by Ellman's method; type: ADME
[8] = species on record: Homo sapiens; assay: Selectivity index, ratio of IC50 for recombinant human MAO-A to IC50 for recombinant human MAO-B
[9] = molecular target: T5, Amine oxidase [flavin-containing] B (Homo sapiens, UniProt P27338); assay: Inhibition of recombinant human MAO-B assessed as reduction in H2O2 production using p-tyramine as substrate preincubated for 15 mins followed by substrate addition by Amplex red reagent based fluorescence assay
T5 sequence (P27338 whole entry): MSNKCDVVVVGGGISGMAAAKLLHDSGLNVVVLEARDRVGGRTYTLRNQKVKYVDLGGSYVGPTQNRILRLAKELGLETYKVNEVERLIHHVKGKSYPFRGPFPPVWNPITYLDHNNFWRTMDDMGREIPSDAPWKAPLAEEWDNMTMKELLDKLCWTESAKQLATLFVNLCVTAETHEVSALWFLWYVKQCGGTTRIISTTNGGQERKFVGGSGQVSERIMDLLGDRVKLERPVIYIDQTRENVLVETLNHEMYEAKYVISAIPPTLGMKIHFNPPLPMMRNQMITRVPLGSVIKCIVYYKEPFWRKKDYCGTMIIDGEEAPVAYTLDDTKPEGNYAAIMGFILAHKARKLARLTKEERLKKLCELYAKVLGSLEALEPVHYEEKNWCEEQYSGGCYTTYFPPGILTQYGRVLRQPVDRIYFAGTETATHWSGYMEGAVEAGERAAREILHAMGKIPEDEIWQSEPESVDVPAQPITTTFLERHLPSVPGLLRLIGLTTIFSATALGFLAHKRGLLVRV
Method in brief: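 Human MAO-A or MAO-B, each set to the same control reaction velocity. Preincubated with compound 15 min at 37°C in the dark, in sodium phosphate buffer with DMSO. Then 200 μM Amplex Red (final) added with 1 U/mL HRP and 1 mM p-tyramine. Run in triplicate, mean ± SD.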

[10] = molecular target: T3, Amine oxidase [flavin-containing] A; assay: Inhibition of recombinant human MAO-A assessed as reduction in H2O2 production using p-tyramine as substrate preincubated for 15 mins followed by substrate addition by Amplex red reagent based fluorescence assay
[11] = molecular target: T2, Cholinesterase; assay: Inhibition of human serum BuChE at 100 uM using S-butyrylthiocholine iodide as substrate preincubated for 5 mins followed by substrate addition measured at 1 to 3 mins time interval by Ellman's method
Method in brief: (§2)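 Ellman assay: compound diluted in 50 mM Tris-HCl pH 8.0 with 0.1 M NaCl, 0.02 M MgCl2 (DMSO 1%). Preincubated 5 min at 37°C with 1.5 mM DTNB and BuChE (0.12 U/mL in Tris with 0.1% BSA); 15 mM S-butyrylthiocholine iodide added; absorbance at 405 nm read at 0, 1, 2, 3 min.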

[12] = molecular target: T4, Cholinesterase; assay: Inhibition of equine serum BuChE at 100 uM using S-butyrylthiocholine iodide as substrate preincubated for 5 mins followed by substrate addition measured at 1 to 3 mins time interval by Ellman's method; details: horse; method in brief: as §2
[13] = test system: Mus musculus; assay: Acute toxicity in Kunming mouse assessed as change in body weight up to 2000 mg/kg, po administered as single dose up to 2 weeks; type: organism-based; details: in vivo, 336 h
[14] = test system: Mus musculus; assay: Acute toxicity in Kunming mouse assessed as fatality up to 2000 mg/kg, po administered as single dose up to 2 weeks; type: organism-based; details: in vivo, 336 h
Method in brief: (§3)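 Male Kunming mice (18-22g), acclimatised 4 days, fasted 12 h; single oral dose of 677, 1333 or 2000 mg/kg suspended in 0.5% CMC-Na (0.4 ml per mouse), vehicle group 0 mg/kg; 20 mice in 4 groups. Watched continuously for 4 h for abnormal behaviour and deaths, then intermittently to 24 h; observation over 14 days.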

[15] = Effective permeability of the compound at 0.1 mg/ml after 16 hrs by PAMPA; type: ADME; details: read-out: Peff
Method in brief: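 Porcine brain lipid in dodecane (20 mg/mL) coated on PVDF filter. Compound stock 5 mg/mL in DMSO, diluted 50-fold into PBS/EtOH (70:30) to 0.1 mg/mL in donor wells; acceptor holds PBS/EtOH (70:30). Incubated 16 h at 25°C. UV plate read at five wavelengths, four wells, at least three runs. Pe derived from acceptor absorbance versus theoretical equilibrium absorbance.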

[16] = molecular target: T5, Amine oxidase [flavin-containing] B; assay: Non-competitive inhibition of recombinant human MAO-B assessed as reduction in H2O2 production at 0.015 to 0.06 uM using p-tyramine as substrate preincubated for 15 mins followed by substrate addition by Lineweaver-Burk plot analysis
[17] = test system: Mus musculus; assay: Acute toxicity in Kunming mouse assessed as damage to liver up to 2000 mg/kg, po administered as single dose measured after 14 days; type: organism-based; details: in vivo, 336 h
Method in brief: (§4)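 Male Kunming mice given one oral dose (0, 677, 1333, 2000 mg/kg) in 0.5% CMC-Na after a 12 h fast; after 14 days of observation, animals sacrificed and liver, heart and kidneys visually examined for damage.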

[18] = test system: Mus musculus; assay: Acute toxicity in Kunming mouse assessed as damage to heart up to 2000 mg/kg, po administered as single dose measured after 14 days; type: organism-based; details: in vivo, 336 h; method in brief: as §4
[19] = molecular target: T5, Amine oxidase [flavin-containing] B; assay: Time-dependent inhibition of recombinant human MAO-B at 0.003 uM using p-tyramine as substrate preincubated for 15 to 60 mins followed by substrate addition and compound dilution to IC50 by Amplex red reagent based fluorescence assay
[20] = test system: Mus musculus; assay: Acute toxicity in Kunming mouse assessed as change in mental behavior up to 2000 mg/kg, po administered as single dose up to 2 weeks; type: organism-based; details: in vivo, 336 h; method in brief: as §3
[21] = molecular target: T1, Acetylcholinesterase; assay: Mixed-type inhibition of electric eel AChE using varying levels of acetylthiocholine iodide as substrate measured at 1 to 3 mins time interval by Lineweaver-Burk plot analysis
Method in brief: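 Electric eel AChE assayed by Ellman's method at […] substrate 0.05-0.25 mM, without inhibitor and with inhibitor at 0.5, 1.0 or 2.0 μM; activity read at 0, 1, 2, 3 min. Lineweaver–Burk plots built; their slopes plotted against inhibitor concentration, Ki taken as the negative x-axis intercept.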

[22] = test system: Mus musculus; assay: Acute toxicity in Kunming mouse assessed as damage to kidney up to 2000 mg/kg, po administered as single dose measured after 14 days; type: organism-based; details: in vivo, 336 h; method in brief: as §4
[23] = molecular target: T5, Amine oxidase [flavin-containing] B; assay: Reversible inhibition of recombinant human MAO-B at 0.003 uM using p-tyramine as substrate preincubated for 15 to 60 mins followed by substrate addition and compound dilution to IC50 by Amplex red reagent based fluorescence assay
[24] = molecular target: T5, Amine oxidase [flavin-containing] B; assay: Inhibition of recombinant human MAO-B assessed as reduction in H2O2 production at 100 uM using p-tyramine as substrate preincubated for 15 mins followed by substrate addition by Amplex red reagent based fluorescence assay; method in brief: as §1

T1 sequence (O42275 whole entry): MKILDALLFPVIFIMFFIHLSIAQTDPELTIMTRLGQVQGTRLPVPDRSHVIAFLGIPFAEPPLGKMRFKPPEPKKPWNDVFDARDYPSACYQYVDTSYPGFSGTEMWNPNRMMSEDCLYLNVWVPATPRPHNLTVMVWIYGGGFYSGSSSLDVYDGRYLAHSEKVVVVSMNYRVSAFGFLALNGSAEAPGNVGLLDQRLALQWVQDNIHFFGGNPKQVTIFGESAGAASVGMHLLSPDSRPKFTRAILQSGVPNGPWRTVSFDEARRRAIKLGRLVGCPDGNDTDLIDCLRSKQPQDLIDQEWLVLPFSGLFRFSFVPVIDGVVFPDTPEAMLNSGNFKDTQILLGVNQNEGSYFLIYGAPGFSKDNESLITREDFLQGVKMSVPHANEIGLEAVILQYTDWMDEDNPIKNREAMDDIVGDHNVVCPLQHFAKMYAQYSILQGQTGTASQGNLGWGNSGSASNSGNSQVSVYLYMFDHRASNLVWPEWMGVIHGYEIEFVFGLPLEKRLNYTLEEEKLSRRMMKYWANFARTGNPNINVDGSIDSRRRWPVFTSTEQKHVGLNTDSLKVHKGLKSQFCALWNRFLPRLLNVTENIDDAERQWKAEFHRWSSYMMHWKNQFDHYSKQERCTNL
Acetylcholinesterase (Homo sapiens, UniProt P22303), sequence (P22303 whole entry): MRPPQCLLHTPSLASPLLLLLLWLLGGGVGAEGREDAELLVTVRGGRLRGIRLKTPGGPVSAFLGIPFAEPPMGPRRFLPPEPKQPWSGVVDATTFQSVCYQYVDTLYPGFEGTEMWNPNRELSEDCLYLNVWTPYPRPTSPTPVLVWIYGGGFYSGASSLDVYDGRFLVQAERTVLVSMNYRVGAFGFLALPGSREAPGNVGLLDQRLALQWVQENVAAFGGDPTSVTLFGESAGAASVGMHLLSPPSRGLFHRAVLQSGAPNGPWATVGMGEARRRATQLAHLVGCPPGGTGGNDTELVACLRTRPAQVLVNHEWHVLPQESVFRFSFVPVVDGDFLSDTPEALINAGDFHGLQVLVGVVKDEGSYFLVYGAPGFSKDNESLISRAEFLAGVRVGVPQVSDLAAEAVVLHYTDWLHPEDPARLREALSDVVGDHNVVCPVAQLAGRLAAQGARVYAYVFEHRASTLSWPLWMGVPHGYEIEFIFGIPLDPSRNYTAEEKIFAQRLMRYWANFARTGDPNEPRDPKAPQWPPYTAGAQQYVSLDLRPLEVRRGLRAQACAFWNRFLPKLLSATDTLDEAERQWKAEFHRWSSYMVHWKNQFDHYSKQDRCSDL
T4 sequence (P81908 whole entry): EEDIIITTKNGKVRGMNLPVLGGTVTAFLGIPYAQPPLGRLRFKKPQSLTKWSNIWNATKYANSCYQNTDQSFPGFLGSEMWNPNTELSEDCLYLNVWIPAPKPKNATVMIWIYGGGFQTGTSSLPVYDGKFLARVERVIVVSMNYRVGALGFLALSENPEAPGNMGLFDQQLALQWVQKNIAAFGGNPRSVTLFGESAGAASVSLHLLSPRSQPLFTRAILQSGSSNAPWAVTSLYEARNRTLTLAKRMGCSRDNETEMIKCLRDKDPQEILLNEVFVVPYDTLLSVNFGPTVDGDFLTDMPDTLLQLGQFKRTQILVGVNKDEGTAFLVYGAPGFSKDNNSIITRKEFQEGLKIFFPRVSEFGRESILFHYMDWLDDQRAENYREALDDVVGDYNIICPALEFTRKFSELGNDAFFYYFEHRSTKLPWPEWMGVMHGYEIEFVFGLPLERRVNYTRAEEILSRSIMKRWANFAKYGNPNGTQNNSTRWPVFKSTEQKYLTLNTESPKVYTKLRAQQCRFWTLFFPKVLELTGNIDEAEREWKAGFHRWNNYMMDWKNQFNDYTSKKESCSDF
T2 sequence (P06276 whole entry): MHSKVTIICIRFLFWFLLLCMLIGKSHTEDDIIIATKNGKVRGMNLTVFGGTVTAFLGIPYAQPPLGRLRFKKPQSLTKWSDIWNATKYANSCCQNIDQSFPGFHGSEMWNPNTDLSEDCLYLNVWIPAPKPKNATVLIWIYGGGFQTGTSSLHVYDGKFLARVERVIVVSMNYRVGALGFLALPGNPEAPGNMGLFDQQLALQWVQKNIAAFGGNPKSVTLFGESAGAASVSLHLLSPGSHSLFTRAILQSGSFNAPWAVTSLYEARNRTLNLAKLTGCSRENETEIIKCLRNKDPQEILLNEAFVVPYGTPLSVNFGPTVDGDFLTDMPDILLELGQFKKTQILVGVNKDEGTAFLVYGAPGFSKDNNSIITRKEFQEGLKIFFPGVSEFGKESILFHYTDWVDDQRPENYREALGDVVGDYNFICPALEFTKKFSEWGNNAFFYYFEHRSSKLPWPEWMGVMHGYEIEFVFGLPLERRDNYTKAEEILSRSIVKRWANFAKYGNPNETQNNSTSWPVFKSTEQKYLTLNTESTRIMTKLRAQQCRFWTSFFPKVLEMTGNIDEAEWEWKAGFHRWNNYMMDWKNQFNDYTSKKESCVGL

Row | SMILES | Ratio IC50 [1] | IC50 [2] | IC50 [3] | Ratio IC50 [4] | IC50 [5] | inhibition (INH) [6] | IC50 [7] | Ratio IC50 [8] | IC50 [9] | IC50 [10] | other results
1 | CN(CCCCCCOc1ccc(/C=C2\COc3ccccc3C2=O)cc1)Cc1ccccc1 | 28.7 | 40.9 µM | 1.77 µM | 0.489 | 20 µM | Not Active | 50.7 µM | > 1 | > 100 µM |  | 
2 | CCN(CC)CCCCCCOc1ccc(/C=C2\COc3ccccc3C2=O)cc1 | 1.29 | 1.85 µM | 3.75 µM | 2.3 | 4.25 µM |  | 4.83 µM | 13.1 | 2.9 µM | 37.8 µM | 
3 | O=C1/C(=C/c2ccc(O)cc2)COc2ccccc21 | > 2.25 | 99.9 µM | 44.4 µM | 1.01 |  | Not Active |  | > 413 | 0.242 µM |  | inhibition (INH) [11]: Not Active; inhibition (INH) [12]: Not Active
4 | CCN(CC)CCCCOc1ccc(/C=C2\COc3ccccc3C2=O)cc1 | 0.756 | 14.1 µM | 6.1 µM | 0.801 | 11.3 µM |  | 4.61 µM | 18.5 | 2.86 µM | 52.9 µM | 
5 | CCN(CC)CCOc1cccc(/C=C2\COc3ccccc3C2=O)c1 | 0.403 | 30.3 µM | 4.16 µM | 0.34 | 10.3 µM |  | 1.68 µM | 97.1 | 0.824 µM | 80 µM | 
6 | CN(C)CCOc1ccc(/C=C2\COc3ccccc3C2=O)cc1 | 32.3 | 0.657 µM | 0.89 µM | 14.2 | 9.31 µM |  | 28.7 µM | 1024 | 0.0372 µM | 38.1 µM | Activity [13]: Non-Toxic; Activity [14]: Non-Toxic; Papp at 16 h, 0.1 mg/ml [15]: 10.6 ×10⁻⁶ cm/s; Ki [16]: 0.551 µM; Activity [17]: Non-Toxic; Activity [18]: Non-Toxic; TDI [19]: Not Active; Activity [20]: Non-Toxic; Ki [21]: 0.404 µM; Activity [22]: Non-Toxic; inhibition (INH) [23]: Active
7 | CN(C)CCCOc1cccc(/C=C2\COc3ccccc3C2=O)c1 | 0.435 | 25.7 µM | 4.97 µM | 1.53 | 39.3 µM |  | 2.16 µM | 1940 | 0.0484 µM | 93.7 µM | 
8 | O=C1/C(=C/c2ccc(OCCCN3CCN(Cc4ccccc4)CC3)cc2)COc2ccccc21 | 87.8 | 4.72 µM | 1.02 µM | > 21.2 |  | Not Active | 89.5 µM | > 2.59 | 38.6 µM |  | inhibition (INH) [11]: Not Active
9 | CN(C)CCOc1cccc(/C=C2\COc3ccccc3C2=O)c1 | 8.05 | 1.41 µM | 1.04 µM | 3.15 | 4.44 µM |  | 8.37 µM | 66.5 | 0.571 µM | 38 µM | 
10 | CCN(CC)CCOc1ccc(/C=C2\COc3ccccc3C2=O)cc1 | 28 | 3.29 µM | 1.03 µM | 7.17 | 23.6 µM |  | 28.9 µM | 1220 | 0.0381 µM | 46.6 µM | 
11 | O=C1/C(=C/c2ccc(OCCCCCCN3CCN(Cc4ccccc4)CC3)cc2)COc2ccccc21 | > 1.65 |  | 60.8 µM |  |  | Not Active |  | > 1 | > 100 µM |  | inhibition (INH) [12]: Not Active
12 | CCN(CC)CCCOc1ccccc1/C=C1\COc2ccccc2C1=O | 0.0892 |  | 54.8 µM |  |  | Not Active | 4.89 µM |  |  |  | inhibition (INH) [24]: Not Active
